Experiments:
Motilin receptor = Motilin receptor (Homo sapiens, UniProt O43193); experiment: Agonist activity at human recombinant motilin receptor expressed in HEK293 cells by FLIPR assay; format: functional, cell-based
In short: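 HEK293 cells stably expressing human motilin receptor, seeded on poly-lysine plates 24 h before assay. Loaded with Fluo-4-AM (final) and 1 mM probenecid (final) in HEPES-buffered saline with 0.1% BSA for 1 h at 25 °C, washed, rested 20 min at 25 °C. Fluorescence change followed for 2 min after compound addition. Peak change over baseline was fitted with a 4-parameter logistic to give pEC50. Mean of at least three independent experiments (n = 2 for some).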

Stomach [1] = experiment: Potentiation of electrical field stimulation-induced contraction in New Zealand white rabbit gastric antrum at 3 uM; format: functional; conditions: Oryctolagus cuniculus
Stomach [2] = experiment: Potentiation of electrical field stimulation-induced contraction in New Zealand white rabbit gastric antrum at 0.3 uM; format: functional; conditions: Oryctolagus cuniculus
Stomach [3] = experiment: Potentiation of electrical field stimulation-induced contraction in New Zealand white rabbit gastric antrum at 1 uM; format: functional; conditions: Oryctolagus cuniculus
Stomach [4] = experiment: Potentiation of electrical field stimulation-induced contraction in New Zealand white rabbit gastric antrum at 10 uM; format: functional; conditions: Oryctolagus cuniculus
Cytochrome P450 3A4 [5] = molecular target: T1, Cytochrome P450 3A4 (Homo sapiens, UniProt P08684); experiment: Inhibition of CYP3A4 using diethoxyfluorescein substrate; format: ADME
Cytochrome P450 3A4 [6] = molecular target: T1, Cytochrome P450 3A4; experiment: Inhibition of CYP3A4 using phenyl-piperazinyl-methyl-benzyl-resofurin substrate; format: ADME
Liver microsomes [7] = experiment: Intrinsic clearance in human liver microsome; format: ADME
Liver microsomes [8] = experiment: Intrinsic clearance in rat liver microsome; format: ADME
Stomach [9] = experiment: Potentiation of electrical field stimulation-induced contraction in New Zealand white rabbit gastric antrum at 1.5 uM; format: functional; conditions: Oryctolagus cuniculus
Cytochrome P450 2C19 = Cytochrome P450 2C19 (Homo sapiens, UniProt P33261); experiment: Inhibition of CYP2C19; format: ADME
Cytochrome P450 1A2 = molecular target: T2, Cytochrome P450 1A2 (Homo sapiens, UniProt P05177); experiment: Inhibition of CYP1A2; format: ADME
T2 sequence (P05177 whole entry): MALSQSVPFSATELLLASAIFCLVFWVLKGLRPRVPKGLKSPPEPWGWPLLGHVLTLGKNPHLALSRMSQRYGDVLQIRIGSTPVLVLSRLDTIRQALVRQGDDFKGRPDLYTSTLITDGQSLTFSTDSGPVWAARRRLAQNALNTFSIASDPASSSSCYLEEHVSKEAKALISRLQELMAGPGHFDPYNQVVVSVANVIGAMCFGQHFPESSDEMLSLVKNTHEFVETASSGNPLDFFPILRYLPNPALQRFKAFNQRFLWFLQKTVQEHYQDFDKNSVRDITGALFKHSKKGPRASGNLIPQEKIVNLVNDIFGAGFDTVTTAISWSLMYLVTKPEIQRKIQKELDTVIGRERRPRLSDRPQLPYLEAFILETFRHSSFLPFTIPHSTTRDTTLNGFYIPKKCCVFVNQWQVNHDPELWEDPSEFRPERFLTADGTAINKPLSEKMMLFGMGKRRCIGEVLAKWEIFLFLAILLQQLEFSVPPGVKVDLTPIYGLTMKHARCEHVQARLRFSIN

[10] = molecular target: Growth hormone secretagogue receptor type 1 (Homo sapiens, UniProt Q92847); experiment: Inhibition of human Ghrelin receptor
[11] = Clearance in rat; format: ADME, organism-based; conditions: in vivo
Cytochrome P450 2D6 = Cytochrome P450 2D6 (Homo sapiens, UniProt P10635); experiment: Inhibition of CYP2D6; format: ADME
[12] = Oral bioavailability in rat; format: ADME, organism-based; conditions: in vivo
[13] = Distribution coefficient, log D at pH 7.4; format: physicochemical; conditions: octanol/water
Cytochrome P450 2C9 = Cytochrome P450 2C9 (Homo sapiens, UniProt P11712); experiment: Inhibition of CYP2C9; format: ADME
Sequence of Cytochrome P450 2C9 (P11712 whole entry): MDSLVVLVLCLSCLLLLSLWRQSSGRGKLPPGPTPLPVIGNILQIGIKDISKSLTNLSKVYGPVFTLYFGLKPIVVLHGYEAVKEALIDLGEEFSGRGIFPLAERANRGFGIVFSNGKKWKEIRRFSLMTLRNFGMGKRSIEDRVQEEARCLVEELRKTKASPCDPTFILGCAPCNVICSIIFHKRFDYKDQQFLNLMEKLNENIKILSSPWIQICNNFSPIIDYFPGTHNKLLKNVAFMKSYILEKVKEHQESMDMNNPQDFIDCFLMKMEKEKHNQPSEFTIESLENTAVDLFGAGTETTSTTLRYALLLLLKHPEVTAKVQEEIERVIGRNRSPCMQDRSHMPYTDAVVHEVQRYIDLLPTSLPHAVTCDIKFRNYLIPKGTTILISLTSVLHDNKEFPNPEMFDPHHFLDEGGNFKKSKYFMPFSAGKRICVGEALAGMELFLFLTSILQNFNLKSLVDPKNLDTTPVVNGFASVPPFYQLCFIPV

Sequence of Motilin receptor (O43193 whole entry): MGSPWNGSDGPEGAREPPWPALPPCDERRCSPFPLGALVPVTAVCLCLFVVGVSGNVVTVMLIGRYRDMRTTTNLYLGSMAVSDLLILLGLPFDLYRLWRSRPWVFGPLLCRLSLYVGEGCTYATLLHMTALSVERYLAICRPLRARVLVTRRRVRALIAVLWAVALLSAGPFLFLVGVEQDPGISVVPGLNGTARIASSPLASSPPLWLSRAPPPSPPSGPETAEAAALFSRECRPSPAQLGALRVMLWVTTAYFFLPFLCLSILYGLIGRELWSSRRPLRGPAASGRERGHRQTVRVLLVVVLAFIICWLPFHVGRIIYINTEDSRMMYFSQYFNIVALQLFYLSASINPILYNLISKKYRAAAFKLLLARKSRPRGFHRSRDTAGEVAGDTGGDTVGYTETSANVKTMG
T1 sequence (P08684 whole entry): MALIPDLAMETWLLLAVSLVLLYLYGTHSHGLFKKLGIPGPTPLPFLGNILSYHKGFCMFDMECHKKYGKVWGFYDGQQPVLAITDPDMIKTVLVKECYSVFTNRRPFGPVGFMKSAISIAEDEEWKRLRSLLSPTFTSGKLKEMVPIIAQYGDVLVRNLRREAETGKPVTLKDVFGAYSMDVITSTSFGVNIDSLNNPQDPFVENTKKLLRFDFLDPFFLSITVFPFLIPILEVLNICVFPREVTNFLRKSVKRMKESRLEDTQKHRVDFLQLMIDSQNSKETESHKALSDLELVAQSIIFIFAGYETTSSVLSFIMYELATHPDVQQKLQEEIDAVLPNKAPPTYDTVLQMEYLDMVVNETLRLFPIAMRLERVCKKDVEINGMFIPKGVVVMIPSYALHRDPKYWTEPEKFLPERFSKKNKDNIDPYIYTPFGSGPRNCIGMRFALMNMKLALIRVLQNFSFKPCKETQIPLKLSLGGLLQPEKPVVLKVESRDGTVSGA
Sequence of Cytochrome P450 2C19 (P33261 whole entry): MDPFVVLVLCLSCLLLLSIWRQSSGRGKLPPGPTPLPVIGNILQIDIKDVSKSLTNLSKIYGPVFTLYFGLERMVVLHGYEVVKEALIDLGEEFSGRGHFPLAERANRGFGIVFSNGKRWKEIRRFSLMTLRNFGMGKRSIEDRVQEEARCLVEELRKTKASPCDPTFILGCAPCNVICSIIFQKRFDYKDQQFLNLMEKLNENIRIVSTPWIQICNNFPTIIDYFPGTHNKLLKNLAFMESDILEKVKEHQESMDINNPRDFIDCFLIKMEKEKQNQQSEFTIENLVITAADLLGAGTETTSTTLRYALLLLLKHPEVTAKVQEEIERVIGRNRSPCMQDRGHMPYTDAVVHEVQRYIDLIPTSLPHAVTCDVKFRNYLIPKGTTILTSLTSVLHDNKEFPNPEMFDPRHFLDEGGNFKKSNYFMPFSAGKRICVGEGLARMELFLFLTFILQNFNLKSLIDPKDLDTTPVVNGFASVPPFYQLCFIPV
Sequence of Cytochrome P450 2D6 (P10635 whole entry): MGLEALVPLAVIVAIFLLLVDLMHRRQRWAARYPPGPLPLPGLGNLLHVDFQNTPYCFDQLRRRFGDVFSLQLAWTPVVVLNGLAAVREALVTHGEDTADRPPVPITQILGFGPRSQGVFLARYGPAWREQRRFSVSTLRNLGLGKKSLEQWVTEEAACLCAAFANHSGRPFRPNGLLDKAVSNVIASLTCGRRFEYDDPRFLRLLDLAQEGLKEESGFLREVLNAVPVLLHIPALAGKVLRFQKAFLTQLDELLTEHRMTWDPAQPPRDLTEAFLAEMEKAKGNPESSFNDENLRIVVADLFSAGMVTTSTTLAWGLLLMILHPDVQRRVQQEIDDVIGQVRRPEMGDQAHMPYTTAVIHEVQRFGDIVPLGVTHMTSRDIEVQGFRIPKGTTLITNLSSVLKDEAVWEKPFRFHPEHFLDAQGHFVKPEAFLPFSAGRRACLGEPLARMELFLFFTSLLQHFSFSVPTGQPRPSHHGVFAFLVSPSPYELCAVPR
Sequence of Growth hormone secretagogue receptor type 1 (Q92847 whole entry): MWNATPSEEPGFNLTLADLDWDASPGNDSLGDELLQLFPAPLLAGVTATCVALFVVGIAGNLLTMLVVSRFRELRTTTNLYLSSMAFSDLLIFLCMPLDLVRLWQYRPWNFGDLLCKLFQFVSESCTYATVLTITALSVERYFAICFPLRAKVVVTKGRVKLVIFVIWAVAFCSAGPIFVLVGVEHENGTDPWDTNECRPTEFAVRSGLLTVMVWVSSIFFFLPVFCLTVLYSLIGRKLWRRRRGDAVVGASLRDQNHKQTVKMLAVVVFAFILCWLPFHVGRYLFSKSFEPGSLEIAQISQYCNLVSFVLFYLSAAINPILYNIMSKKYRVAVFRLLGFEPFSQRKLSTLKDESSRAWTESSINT

With `COc1cccc(CCN(Cc2ccccc2-c2ccc(CN3CCNCC3)cc2)C(=O)COc2ccccc2)c1` the EC50 (Motilin receptor) was 0.251 µM.
In the case of `C[C@@H]1CN(Cc2ccc(-c3ccccc3CN(C)C(=O)CSc3ccccc3)cc2)C[C@H](C)N1`, the EC50 (Motilin receptor) is reported as 0.00316 µM.
Compound `C[C@@H]1CN(Cc2ccc(-c3ccccc3C(=O)N3CCC(Nc4ccc(F)cc4)CC3)cc2)C[C@H](C)N1` has an EC50 (Motilin receptor) of 0.00251 µM.
In the case of `CC[C@H]1OC(=O)[C@H](C)[C@@H](O[C@H]2C[C@@](C)(OC)[C@@H](O)[C@H](C)O2)[C@H](C)[C@@H](O[C@@H]2O[C@H](C)C[C@H](N(C)C)[C@H]2O)[C@](C)(O)C[C@@H](C)C(=O)[C@H](C)[C@@H](O)[C@]1(C)O` [ERYTHROMYCIN], the Emax at 3 µM (Stomach [1]) is reported as 490%, the Emax at 0.3 µM (Stomach [2]) is reported as 69% and the Emax at 1 µM (Stomach [3]) is reported as 189%. For the same compound, the Emax at 10 µM (Stomach [4]) was 368%.
For `C[C@@H]1CN(Cc2ccc(-c3cccnc3C(=O)N3CCC(Nc4ccccc4F)CC3)cc2)C[C@H](C)N1`, the EC50 (Motilin receptor) was 0.0501 µM.
`C[C@@H]1CN(Cc2ccc(-c3ccccc3CN(C)C(=O)COc3ccc(F)cc3)cc2)C[C@H](C)N1` gave an IC50 (Cytochrome P450 3A4 [5]) of 6 µM, an IC50 (Cytochrome P450 3A4 [6]) of 7.3 µM and an EC50 (Motilin receptor) of 0.0316 µM.
For `C[C@@H]1CN(Cc2ccc(-c3ccccc3C(=O)N3CCC(Nc4ccccc4)CC3)cc2)C[C@H](C)N1`, the IC50 (Cytochrome P450 3A4 [5]) was 12 µM, the CL (Liver microsomes [7]) was 7 mL/min/g and the CL (Liver microsomes [8]) was 20 mL/min/g. For the same compound, the IC50 (Cytochrome P450 3A4 [6]) was 17 µM and the EC50 (Motilin receptor) was 0.00501 µM.
In the case of `C[C@@H]1CN(Cc2ccc(-c3ccccc3C(=O)N3CCC(Cc4ccc(F)cc4)CC3)cc2)C[C@H](C)N1`, the IC50 (Cytochrome P450 3A4 [5]) is reported as 0.6 µM, the CL (Liver microsomes [7]) is reported as 29 mL/min/g and the CL (Liver microsomes [8]) is reported as 7 mL/min/g. The IC50 (Cytochrome P450 3A4 [6]) was 0.5 µM and the EC50 (Motilin receptor) was 0.01 µM.
`C[C@@H]1CN(Cc2ccc(-c3ccccc3CN(C)C(=O)Cc3ccc(F)cc3)cc2)C[C@H](C)N1` gave an EC50 (Motilin receptor) of 0.0501 µM.
`CC(C)CCC(=O)N(C)Cc1ccccc1-c1ccc(CN2C[C@@H](C)N[C@@H](C)C2)cc1` gave an EC50 (Motilin receptor) of 0.251 µM.
With `COc1ccc(NC2CCN(C(=O)c3ncccc3-c3ccc(CN4C[C@@H](C)N[C@@H](C)C4)cc3)CC2)cc1` the EC50 (Motilin receptor) was 1 µM.
With `C[C@@H]1CN(Cc2ccc(-c3ccccc3C(=O)N3CCC(Nc4ccc(Cl)cc4)CC3)cc2)C[C@H](C)N1` the IC50 (Cytochrome P450 3A4 [5]) was 5.2 µM, the CL (Liver microsomes [7]) was 8 mL/min/g and the CL (Liver microsomes [8]) was 33 mL/min/g. The IC50 (Cytochrome P450 3A4 [6]) was 3.5 µM and the EC50 (Motilin receptor) was 0.0501 µM.
With `COCCCN(Cc1ccccc1-c1ccc(CN2CCNCC2)cc1)C(=O)COc1ccccc1` the EC50 (Motilin receptor) was 0.398 µM.
In the case of `C[C@@H]1CN(Cc2ccc(-c3ccccc3CN(C)C(=O)CS(=O)(=O)c3ccccc3)cc2)C[C@H](C)N1`, the IC50 (Cytochrome P450 3A4 [5]) is reported as 3 µM, the CL (Liver microsomes [7]) is reported as 6.8 mL/min/g and the CL (Liver microsomes [8]) is reported as 4.3 mL/min/g. For the same compound, the IC50 (Cytochrome P450 3A4 [6]) was 8.9 µM and the EC50 (Motilin receptor) was 0.01 µM.
For `C[C@@H]1CN(Cc2ccc(-n3ccnc3C(=O)N3CCC(Nc4cccc(F)c4)CC3)cc2)C[C@H](C)N1`, the IC50 (Cytochrome P450 3A4 [5]) was 58 µM, the Emax at 1.5 µM (Stomach [9]) was 302% and the IC50 (Cytochrome P450 2C19) was greater than 100 µM. The IC50 (Cytochrome P450 1A2) was 74 µM, the Emax at 3 µM (Stomach [1]) was 224% and the EC50 [10] was 0.501 µM. It also gave a clearance [11] of 61 mL/min/kg, an IC50 (Cytochrome P450 2D6) of 29 µM and a CL (Liver microsomes [7]) of 3.4 mL/min/g. For the same compound, the bioavailability [12] was 17%, the CL (Liver microsomes [8]) was 4.1 mL/min/g and the Emax at 0.3 µM (Stomach [2]) was 73%. For the same compound, the logD [13] was 0.82, the IC50 (Cytochrome P450 3A4 [6]) was 46 µM and the EC50 (Motilin receptor) was 0.0158 µM. For the same compound, the IC50 (Cytochrome P450 2C9) was greater than 100 µM.
Work on `C[C@@H]1CN(Cc2ccc(-c3ccccc3C(=O)N3CCC(Nc4ccc(F)cc4)CC3)nc2)C[C@H](C)N1` yielded an EC50 (Motilin receptor) greater than 10 µM.
In the case of `C[C@@H]1CN(Cc2ccc(-c3cccnc3C(=O)N3CCC(Nc4ccccc4C#N)CC3)cc2)C[C@H](C)N1`, the EC50 (Motilin receptor) is reported as 0.794 µM.
Compound `C[C@@H]1CN(Cc2ccc(-c3cccnc3C(=O)N3CCC(Nc4ccc(F)cc4)CC3)cc2F)C[C@H](C)N1` has a CL (Liver microsomes [7]) of 5.5 mL/min/g, a CL (Liver microsomes [8]) of 6.5 mL/min/g and an EC50 (Motilin receptor) of 0.00398 µM.
`Cc1ccc(S(=O)(=O)NCC(=O)N(C)Cc2ccccc2-c2ccc(CN3C[C@@H](C)N[C@@H](C)C3)cc2)cc1` gave an EC50 (Motilin receptor) of 0.02 µM.
Work on `C[C@@H]1CN(Cc2ccc(-c3ccccc3CN(C)C(=O)Cc3cccc(Cl)c3)cc2)C[C@H](C)N1` yielded an IC50 (Cytochrome P450 3A4 [5]) of 1.4 µM, a CL (Liver microsomes [7]) of 20 mL/min/g and a CL (Liver microsomes [8]) of 17 mL/min/g. For the same compound, the IC50 (Cytochrome P450 3A4 [6]) was 1.5 µM and the EC50 (Motilin receptor) was 0.0794 µM.

Reference: ChEMBL document CHEMBL1152208, “The discovery of biaryl carboxamides as novel small molecule agonists of the motilin receptor” (Bioorg Med Chem Lett, 2008)
